Results published in ChEMBL document CHEMBL3779815, “Synthesis of newer 1,2,3-triazole linked chalcone and flavone hybrid compounds and evaluation of their antimicrobial and cytotoxic activities” (Eur J Med Chem, 2016).
Converted amounts (≈) assume the structure as drawn.

Assays:
Candida albicans [1] = assay: Antifungal activity against Candida albicans clinical isolate after 18 to 24 hrs by micro-dilution method; format: functional
In short: (§1)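 Microdilution MIC run as the antibacterial protocol but on Sabouraud dextrose […] pH 7.3±0.2; compounds 100 to 0.78 μg/mL in twofold steps; saline-prepared inocula 1-2 × 10⁷ cfu/mL, 0.01 mL added; 37 °C aerobic, 18-24 h; MIC read as lowest concentration without visible growth or turbidity; fluconazole reference.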

Candida albicans [2] = assay: Antifungal activity against Candida albicans ATCC 90028 after 18 to 24 hrs by micro-dilution method; format: functional; in short: as §1
Escherichia coli = assay: Antibacterial activity against Escherichia coli ATCC 35218 after 18 to 24 hrs by micro-dilution method; format: functional
Aspergillus niger = assay: Antifungal activity against Aspergillus niger clinical isolate after 18 to 24 hrs by micro-dilution method; format: functional; in short: as §1
Plasmodium falciparum = assay: Antimalarial activity against erythrocytic stage of chloroquine sensitive Plasmodium falciparum 3D7 assessed as inhibition of parasitemia after 48 hrs by Giemsa staining based microscopic analysis; format: functional, organism-based; settings: 3D7, 48 h
In short: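 Asynchronous culture on human O⁺ erythrocytes, 1-1.5% parasitemia, 4% hematocrit, RPMI-1640 with HEPES, NaHCO₃, glutamine, gentamycin, Albumax II; drug 0.10-100 μg/mL, 48 h, 37 °C, medium changed at 24 h; triplicate wells; Giemsa thin smears, about 4,000 erythrocytes counted at 1,000X; % parasitemia inhibition versus control gives IC50.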

Shigella boydii = assay: Antibacterial activity against Shigella boydii clinical isolate after 18 to 24 hrs by micro-dilution method; format: functional
Staphylococcus aureus = assay: Antibacterial activity against Staphylococcus aureus […] after 18 to 24 hrs by micro-dilution method; format: functional
Enterococcus faecalis = assay: Antibacterial activity against Enterococcus faecalis ATCC 29212 after 18 to 24 hrs by micro-dilution assay; format: functional
Arthrodermataceae = assay: Antifungal activity against Dermatophyte clinical isolate after 18 to 24 hrs by micro-dilution method; format: functional; in short: as §1
Candida tropicalis = assay: Antifungal activity against Candida tropicalis ATCC 750 after 18 to 24 hrs by micro-dilution method; format: functional; in short: as §1
Candida parapsilosis = assay: Antifungal activity against Candida parapsilosis ATCC 22019 after 18 to 24 hrs by micro-dilution method; format: functional; settings: Lodderomyces parapsilosis; in short: as §1
Cryptococcus neoformans = assay: Antifungal activity against Cryptococcus neoformans clinical isolate after 18 to 24 hrs by micro-dilution method; format: functional; in short: as §1
Pseudomonas aeruginosa = assay: Antibacterial activity against Pseudomonas aeruginosa […] after 18 to 24 hrs by micro-dilution method; format: functional
Aspergillus fumigatus = assay: Antifungal activity against Aspergillus fumigatus clinical isolate after 18 to 24 hrs by micro-dilution method; format: functional; in short: as §1
[3] = Cytotoxicity against human HuH7 cells after 72 hrs by MTT assay; format: cell-based, Huh-7
In short: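 Huh-7 cells, 4 × 10³/well in DMEM with 10% FBS and penicillin-streptomycin-glutamine; eight 2-fold dilutions 100-0.78 μg/mL, 72 h; MTT added 2-4 h, then isopropanol/Triton X-100/HCl solubilization 2 h dark, RT; absorbance 570 nm; CC50 as mean of at least two experiments in duplicate.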

Klebsiella pneumoniae = assay: Antibacterial activity against Klebsiella pneumoniae ATCC 27736 after 18 to 24 hrs by micro-dilution method; format: functional

Compound	MIC (Candida albicans [1]) [µg/mL]	MIC (Candida albicans [2]) [µg/mL]	MIC (Escherichia coli) [µg/mL]	MIC (Aspergillus niger) [µg/mL]	IC50 (Plasmodium falciparum) [µg/mL]	MIC (Shigella boydii) [µg/mL]	MIC (Staphylococcus aureus) [µg/mL]	MIC (Enterococcus faecalis) [µg/mL]	MIC (Arthrodermataceae) [µg/mL]	MIC (Candida tropicalis) [µg/mL]	MIC (Candida parapsilosis) [µg/mL]	MIC (Cryptococcus neoformans) [µg/mL]	MIC (Pseudomonas aeruginosa) [µg/mL]	MIC (Aspergillus fumigatus) [µg/mL]	CC50 at 72 h [3] [µg/mL]	MIC (Klebsiella pneumoniae) [µg/mL]
COc1cc(OC)c2c(=O)cc(-c3ccc(OCc4cn(-c5ccccc5Cl)nn4)c(OC)c3)oc2c1	> 100	> 100	100 (≈ 192 µM)	> 100	12.1 (≈ 23.2 µM)	> 100	50 (≈ 96.2 µM)	50 (≈ 96.2 µM)	> 100	> 100	> 100	> 100	50 (≈ 96.2 µM)	> 100	> 100	100 (≈ 192 µM)
COc1cc(O)c(C(=O)/C=C/c2ccc(OCc3cn(-c4ccc(F)cc4Cl)nn3)c(OC)c2)c(OC)c1	> 100	50 (≈ 92.6 µM)	12.5 (≈ 23.2 µM)	100 (≈ 185 µM)	6.27 (≈ 11.6 µM)	12.5 (≈ 23.2 µM)	6.25 (≈ 11.6 µM)	6.25 (≈ 11.6 µM)	25 (≈ 46.3 µM)	100 (≈ 185 µM)	> 100	> 100	12.5 (≈ 23.2 µM)	> 100	> 100	25 (≈ 46.3 µM)
COc1cc(O)c(C(=O)/C=C/c2ccc(OC)c(OCc3cn(-c4ccc(Cl)cc4)nn3)c2)c(OC)c1	12.5 (≈ 23.9 µM)	12.5 (≈ 23.9 µM)	100 (≈ 192 µM)	25 (≈ 47.9 µM)	11 (≈ 21.1 µM)	> 100	> 100	100 (≈ 192 µM)	12.5 (≈ 23.9 µM)	6.25 (≈ 12 µM)	12.5 (≈ 23.9 µM)	12.5 (≈ 23.9 µM)	> 100	25 (≈ 47.9 µM)	> 100	> 100
COc1cc(OC)c2c(=O)cc(-c3ccc(OCc4cn(-c5ccc(F)c(Cl)c5)nn4)c(OCc4cn(-c5ccc(F)c(Cl)c5)nn4)c3)oc2c1	> 100	> 100	100 (≈ 136 µM)	100 (≈ 136 µM)	10.4 (≈ 14.2 µM)	> 100	> 100	> 100	> 100	100 (≈ 136 µM)	> 100	> 100	100 (≈ 136 µM)	> 100	> 100	> 100
COc1cc(OC)c2c(=O)cc(-c3ccc(OCc4cn(-c5ccc(F)cc5F)nn4)c(OC)c3)oc2c1	> 100	> 100	> 100	> 100	4.79 (≈ 9.19 µM)	> 100	> 100	> 100	> 100	> 100	> 100	> 100	> 100	> 100	> 100	> 100
COc1cc(OC)c2c(=O)cc(-c3ccc(OCc4cn(-c5ccc(F)cc5Cl)nn4)c(OCc4cn(-c5ccc(F)cc5Cl)nn4)c3)oc2c1	12.5 (≈ 17 µM)	12.5 (≈ 17 µM)	> 100	12.5 (≈ 17 µM)	14.5 (≈ 19.7 µM)	> 100	> 100	> 100	6.25 (≈ 8.52 µM)	6.25 (≈ 8.52 µM)	12.5 (≈ 17 µM)	12.5 (≈ 17 µM)	> 100	12.5 (≈ 17 µM)	> 100	> 100
COc1cc(O)c(C(=O)/C=C/c2ccc(OC)c(OCc3cn(-c4ccccc4Cl)nn3)c2)c(OC)c1	12.5 (≈ 23.9 µM)	6.25 (≈ 12 µM)	50 (≈ 95.8 µM)	12.5 (≈ 23.9 µM)	8.03 (≈ 15.4 µM)	12.5 (≈ 23.9 µM)	25 (≈ 47.9 µM)	25 (≈ 47.9 µM)	12.5 (≈ 23.9 µM)	6.25 (≈ 12 µM)	12.5 (≈ 23.9 µM)	12.5 (≈ 23.9 µM)	100 (≈ 192 µM)	12.5 (≈ 23.9 µM)	> 100	> 100
COc1cc(O)c(C(=O)/C=C/c2ccc(OC)c(OCc3cn(-c4ccc(F)c(Cl)c4)nn3)c2)c(OC)c1	> 100	> 100	100 (≈ 185 µM)	> 100	7.52 (≈ 13.9 µM)	> 100	> 100	100 (≈ 185 µM)	> 100	100 (≈ 185 µM)	> 100	100 (≈ 185 µM)	> 100	> 100	> 100	> 100
COc1cc(OC)c2c(=O)cc(-c3ccc(OCc4cn(-c5ccc(F)c(Cl)c5)nn4)c(OC)c3)oc2c1	12.5 (≈ 23.2 µM)	12.5 (≈ 23.2 µM)	> 100	50 (≈ 92.9 µM)	4.48 (≈ 8.33 µM)	> 100	> 100	> 100	12.5 (≈ 23.2 µM)	12.5 (≈ 23.2 µM)	12.5 (≈ 23.2 µM)	6.25 (≈ 11.6 µM)	> 100	50 (≈ 92.9 µM)	> 100	> 100
COc1cc(OC)c2c(=O)cc(-c3ccc(OCc4cn(-c5ccc(Cl)cc5)nn4)c(OC)c3)oc2c1	12.5 (≈ 24 µM)	50 (≈ 96.2 µM)	> 100	50 (≈ 96.2 µM)	5.19 (≈ 9.98 µM)	> 100	> 100	100 (≈ 192 µM)	12.5 (≈ 24 µM)	50 (≈ 96.2 µM)	50 (≈ 96.2 µM)	12.5 (≈ 24 µM)	> 100	50 (≈ 96.2 µM)	> 100	> 100
COc1cc(O)c(C(=O)/C=C/c2ccc(OCc3cn(-c4ccccc4Cl)nn3)c(OCc3cn(-c4ccccc4Cl)nn3)c2)c(OC)c1	> 100	> 100	> 100	> 100	8.38 (≈ 12 µM)	> 100	> 100	> 100	> 100	> 100	> 100	> 100	> 100	> 100	> 100	> 100
COc1cc(OC)c2c(=O)cc(-c3ccc(OCc4cn(-c5ccc(F)cc5Cl)nn4)c(OC)c3)oc2c1	12.5 (≈ 23.2 µM)	12.5 (≈ 23.2 µM)	50 (≈ 92.9 µM)	12.5 (≈ 23.2 µM)	3.85 (≈ 7.16 µM)	50 (≈ 92.9 µM)	50 (≈ 92.9 µM)	> 100	25 (≈ 46.5 µM)	12.5 (≈ 23.2 µM)	12.5 (≈ 23.2 µM)	12.5 (≈ 23.2 µM)	> 100	12.5 (≈ 23.2 µM)	> 100	> 100
COc1cc(O)c(C(=O)/C=C/c2ccc(OCc3cn(-c4ccc(F)cc4Cl)nn3)c(OCc3cn(-c4ccc(F)cc4Cl)nn3)c2)c(OC)c1	> 100	> 100	> 100	> 100	8.55 (≈ 11.6 µM)	> 100	> 100	> 100	> 100	> 100	> 100	> 100	100 (≈ 136 µM)	> 100	> 100	> 100
COc1cc(O)c(C(=O)/C=C/c2ccc(OCc3cn(-c4ccc(Cl)cc4)nn3)c(OC)c2)c(OC)c1	6.25 (≈ 12 µM)	12.5 (≈ 23.9 µM)	> 100	25 (≈ 47.9 µM)	5.08 (≈ 9.73 µM)	> 100	> 100	> 100	12.5 (≈ 23.9 µM)	6.25 (≈ 12 µM)	12.5 (≈ 23.9 µM)	12.5 (≈ 23.9 µM)	> 100	25 (≈ 47.9 µM)	> 100	> 100
COc1cc(O)c(C(=O)/C=C/c2ccc(OC)c(OCc3cn(-c4ccc(F)cc4F)nn3)c2)c(OC)c1	> 100	> 100	50 (≈ 95.5 µM)	50 (≈ 95.5 µM)	9.54 (≈ 18.2 µM)	12.5 (≈ 23.9 µM)	100 (≈ 191 µM)	25 (≈ 47.8 µM)	> 100	> 100	> 100	> 100	> 100	50 (≈ 95.5 µM)	> 100	> 100
COc1cc(OC)c2c(=O)cc(-c3ccc(OCc4cn(-c5ccc(Cl)cc5)nn4)c(OCc4cn(-c5ccc(Cl)cc5)nn4)c3)oc2c1	> 100	> 100	6.25 (≈ 8.96 µM)	> 100	11.3 (≈ 16.2 µM)	25 (≈ 35.8 µM)	12.5 (≈ 17.9 µM)	12.5 (≈ 17.9 µM)	> 100	> 100	> 100	> 100	12.5 (≈ 17.9 µM)	> 100	> 100	12.5 (≈ 17.9 µM)
C[C@@H]1CC[C@H]2[C@@H](C)C(=O)O[C@@H]3O[C@@]4(C)CC[C@@H]1[C@]32OO4 [ARTEMISININ]	–	–	–	–	0.00112 (≈ 0.00396 µM)	–	–	–	–	–	–	–	–	–	> 100	–
OC(Cn1cncn1)(Cn1cncn1)c1ccc(F)cc1F [FLUCONAZOLE]	0.5 (≈ 1.63 µM)	0.5 (≈ 1.63 µM)	–	2 (≈ 6.53 µM)	–	–	–	–	4 (≈ 13.1 µM)	0.5 (≈ 1.63 µM)	0.5 (≈ 1.63 µM)	2 (≈ 6.53 µM)	–	2 (≈ 6.53 µM)	–	–
